Measles CPE = protection of cells from measles virus; 140,000 tested, 1.5% active; Measles virus-infected cells, CPE protection, absorbance; protection (pct of control), % at 4 µM; AID 841; in the data active means protection mostly above about 24%, no sharp cut-off; inactive means mostly below about 26%
sdo1 growth = restores growth of sdo1-depleted yeast. S. cerevisiae sdo1-depleted JHY4D growth rescue, OD600 30 h; active compounds read high; pdr5 snq2 efflux-pump mutant strain. z-score at 10 µM. 140,000 tested, 0.21% active. AID 817;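 active means z-score above 3 at both the 24 hr and the 30 hr optical density reads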;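 further: z-score against mean and SD of all compound wells on the same plate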
Yeast growth inh = reduces growth of yeast BB579 in restrictive medium; AID 804; S. cerevisiae BB579 growth, OD615, 48 h; 140,000 tested, 0.51% active; inhibition, % at 10 µM;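 active means inhibition above a set limit, 3 SD over the mean compound inhibition, cut at about 44% in these data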
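Assay system – yeast BB579 (DeaD) · Dosing – single compound dose of 10 µM, 0.25% DMSO final · Detection – OD615 turbidity measurement · Buffer or medium – CSMM-D restrictive synthetic medium containing dextrose (glucose) · Benchmarks – positive control amphotericin B 10 µg/mL · Incubation – 48 h exposure, 30 °C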
RAM network inh = yeast RAM network inhibition. inhibition, % at 50 µM. S. cerevisiae dse1pr::URA3 reporter, 5-FOA growth OD615, 2 d; analog-sensitive cbk1-as2 kinase mutant strain. 190,000 tested, 1.8% active;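 active means inhibition above a set limit, 3 SD over mean compound inhibition, cut at about 8.4% in these data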;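 further: 0% = DMSO-only wells with no growth and 100% = 10 µM 1-NA-PP1 full growth; inhibition rescues growth on 5-FOA so higher OD means more RAM inhibition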
Yeast lifespan up = extends the lifespan of yeast. S. cerevisiae growth with nicotinamide, OD615; deaD strain in restrictive glucose medium. inhibition of the nicotinamide effect, % at 10 µM. 130,000 tested, 0.68% active. AID 775;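 active means inhibition above a set limit, placed 3 SD over the median of all compounds, cut at about 26% in these data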;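 further: 0% = nicotinamide-treated wells and 100% = cells grown without nicotinamide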
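assay system = DeaD-strain S. cerevisiae | buffer or medium = restrictive glucose medium | reagent = 1.5 mM nicotinamide | compound = 10 µM single point, 0.25% DMSO | incubation = 48 h compound exposure at 30 °C, humidified | signal = OD615 measurement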
Active calls of the source: *. In the library only some 3.8% were active in any assay of this set; here they are far more common.

How did CC(C)Cn1cnc2c(c1=O)c1nc3ccccc3nc1n2Cc1ccc2c(c1)OCO2 do in these assays?
Measles CPE: 57.6*; sdo1 growth: -0.92; Yeast growth inh: -11.9; RAM network inh: 2.9; Yeast lifespan up: -14.6

What do the screens show for `COc1ccc(OC)c(/C=N/NC(=O)CSc2cc(C)nc3c(OC)cccc23)c1`?
RAM network inh: 0.9

What do the screens show for `CSc1ccc(C(=O)C2CCCN(S(=O)(=O)N(C)C)C2)cc1` (stereo not given)?
RAM network inh: 10.2*

Results for Cn1cccc1C(=O)C(=O)Nc1ccc(F)c(F)c1 ?
RAM network inh: 1.0

Results for O=C(NCc1ccco1)C1CCCCC1 ?
RAM network inh: 1.0

How did Cc1ccc(C(=O)N/N=c2\sc3ccccc3n2C)cc1 do in these assays?
Measles CPE: 27.0; sdo1 growth: -0.17; Yeast growth inh: 7.1; RAM network inh: 0.5; Yeast lifespan up: -4.7

How did CCOC(=O)N1CCN(C(=O)c2ccc3c(=O)n(-c4ccc(F)cc4)c(=S)[nH]c3c2)CC1 do in these assays?
Measles CPE: 27.5*; sdo1 growth: 1.14; Yeast growth inh: -47.7; RAM network inh: 5.4; Yeast lifespan up: -4.7

Results for C/C(=N\NC(=O)c1ccccc1[N+](=O)[O-])c1c(O)cc(C)oc1=O ?
Measles CPE: 18.6; sdo1 growth: -0.55; Yeast growth inh: -9.1; RAM network inh: -1.2; Yeast lifespan up: 33.3*

Results for COc1ccc(N(C)C(=S)Nc2ccc3nc(C)c(C)nc3c2)cc1 ?
Measles CPE: 12.5; sdo1 growth: -0.09; Yeast growth inh: 4.8; RAM network inh: -0.2; Yeast lifespan up: 42.5*

What do the screens show for `O=C(OCn1ncc(Br)c(Br)c1=O)c1ccccc1Cl`?
Measles CPE: 0.8; sdo1 growth: -2.19; Yeast growth inh: 72.8*; RAM network inh: 2.0; Yeast lifespan up: 23.0

What do the screens show for `O=C(COC(=O)c1ccc(CNS(=O)(=O)c2ccc(F)c(Cl)c2)cc1)NC1CCCCCCC1`?
Measles CPE: 8.3; sdo1 growth: -1.2; Yeast growth inh: -37.6; RAM network inh: 3.6; Yeast lifespan up: 1.8

Results for CCc1ccc(Nc2nnc(SCc3cc(=O)n4ccsc4n3)s2)cc1 ?
Measles CPE: 3.9; sdo1 growth: 2.31; Yeast growth inh: -44.2; RAM network inh: 5.0; Yeast lifespan up: -12.1

Results for COc1cccc(/C=C2\N=C(SC)SC2=O)c1OC ?
Measles CPE: 19.7; sdo1 growth: 0.1; Yeast growth inh: -40.3; RAM network inh: 9.6*; Yeast lifespan up: -2.3

What do the screens show for `COc1cccc(/C=C2\N=C3CCCCCN3C2=O)c1`?
Measles CPE: 36.2*; sdo1 growth: -0.76; Yeast growth inh: -38.8; RAM network inh: 0.3; Yeast lifespan up: -17.2

Results for COc1ccc(C2NC(=O)N(C)C3=C2C(=O)CC(C)(C)C3)cc1OC (stereo not given) ?
Measles CPE: 8.3; sdo1 growth: 0.55; Yeast growth inh: 1.8; RAM network inh: -0.3; Yeast lifespan up: 1.2

How did Cc1cccc(C(C)Nc2ccc([N+](=O)[O-])cn2)c1 (stereo not given) do in these assays?
Measles CPE: 42.5*; sdo1 growth: -1.51; Yeast growth inh: -7.5; RAM network inh: -0.3; Yeast lifespan up: -1.7

How did NC(=O)[C@@H]1CCOc2c(I)cc([N+](=O)[O-])cc2C(=O)N[C@@H](CO)C(=O)NCC(=O)N1 do in these assays?
Measles CPE: 4.4; sdo1 growth: 0.49; Yeast growth inh: -21.7; RAM network inh: 1.3; Yeast lifespan up: 10.4

What do the screens show for `Cc1ccc2nc(C)c(C(=O)NN=C3CCN(C)CC3)n2c1`?
RAM network inh: 0.6

What do the screens show for `O=C(N/N=C\c1cccc([N+](=O)[O-])c1O)C1COc2ccccc2O1` (stereo not given)?
Measles CPE: 13.8; sdo1 growth: 1.22; Yeast growth inh: 64.0*; RAM network inh: -1.2; Yeast lifespan up: -5.5

How did Clc1ccc(CN2CCN(c3ccccc3)CC2)cn1 do in these assays?
RAM network inh: 0.3

How did COc1ccc(/C=N/n2c(N)c(S(=O)(=O)c3cccs3)c3nc4ccccc4nc32)cc1OC do in these assays?
Measles CPE: 32.4*; sdo1 growth: 0.14; Yeast growth inh: -56.2; RAM network inh: 5.3; Yeast lifespan up: 6.5

Results for N/C(=N\c1nc2c(c(=O)[nH]1)CCCC2)Nc1ccccc1 ?
Measles CPE: 4.2; sdo1 growth: 0.18; Yeast growth inh: -12.0; RAM network inh: 2.0; Yeast lifespan up: -7.4

How did CCOC(=O)Cc1csc(NC(=O)C(NC(=O)C2CCCCC2)C(C)C)n1 (stereo not given) do in these assays?
RAM network inh: 2.0

Results for OCC1(CCOc2ccccc2)CCN(C2Cc3ccccc3C2)CC1 ?
RAM network inh: 0.0

How did COC(=O)c1c(NC(=S)Nc2ccc(CC(=O)O)cc2)sc(C)c1C do in these assays?
Measles CPE: 1.7; sdo1 growth: 0.21; Yeast growth inh: -14.7; RAM network inh: 10.0*; Yeast lifespan up: 3.6

What do the screens show for `COC(=O)c1ccc(Cl)c(NC(=O)CN2CCN(C)CC2)c1`?
Measles CPE: 10.0; sdo1 growth: 0.32; Yeast growth inh: 11.8; RAM network inh: 1.4; Yeast lifespan up: -6.2

How did CCS(=O)(=O)c1ccc2oc(SCC(=O)NC3CCCC(C)C3C)nc2c1 (stereo not given) do in these assays?
Measles CPE: 18.7*; sdo1 growth: 0.4; Yeast growth inh: -20.5; RAM network inh: 1.6; Yeast lifespan up: -7.6

Results for CCOC(=O)c1sc(NC(=O)COC(=O)CNC(=O)C2CCCCC2)c(C(=O)OCC)c1C ?
Measles CPE: 26.6; sdo1 growth: -0.59; Yeast growth inh: -27.5; RAM network inh: 3.2; Yeast lifespan up: 2.2

What do the screens show for `CC1CCCC(n2c(=S)[nH]c3ccccc3c2=O)C1C` (stereo not given)?
Measles CPE: 32.3*; sdo1 growth: -2.3; Yeast growth inh: -33.4; RAM network inh: 1.8; Yeast lifespan up: 16.1

How did O=C(CN(C(=O)CSc1nc2ccccc2o1)c1ccccc1F)NC1CCCCC1 do in these assays?
Measles CPE: 11.6; sdo1 growth: -0.66; Yeast growth inh: -14.3; RAM network inh: 2.1; Yeast lifespan up: -1.1

What do the screens show for `CSc1ccc(S(=O)(=O)Nc2ccc(S(=O)(=O)Nc3ccc(C)cc3)cc2)cc1`?
Measles CPE: 2.0; sdo1 growth: 1.34; Yeast growth inh: -36.2; RAM network inh: 8.3; Yeast lifespan up: -0.5

What do the screens show for `O=C(c1cccs1)n1nc(-c2ccco2)nc1SCc1ccccc1`?
Measles CPE: 16.3; sdo1 growth: -0.72; Yeast growth inh: -41.5; RAM network inh: 10.1*; Yeast lifespan up: -5.1

Results for CC(=O)Nc1ccc(NC2=Nc3ccccc3N3C2=Nc2c(c(C)nn2-c2ccccc2)C3c2ccccc2)cc1 (stereo not given) ?
Measles CPE: 3.4; sdo1 growth: 0.73; Yeast growth inh: -66.7; RAM network inh: 9.4*; Yeast lifespan up: -7.3

How did CC1CC(C)CN(C(=O)c2ccccc2Nc2ccc(SC(F)F)cc2)C1 (stereo not given) do in these assays?
Measles CPE: 18.5; sdo1 growth: -1.08; Yeast growth inh: 5.9; RAM network inh: 9.0*; Yeast lifespan up: -21.8

Results for Cc1oc(-c2ccc3c(c2)OCCO3)cc1C(=O)NCC(=O)O ?
RAM network inh: 1.5

What do the screens show for `Cc1ncc([N+](=O)[O-])n1CC(=O)N/N=C/c1ccc(F)cc1`?
RAM network inh: 1.0

Results for O=S(=O)(/C=C/c1ccccc1)N1CCN(c2nc(-c3cccnc3)nc3ccccc23)CC1 ?
RAM network inh: 0.6
